Data on 14 compounds can be found in PubChem BioAssay.

SMILES strings stand for the structures. Calls of active or inactive are those of the source.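 The calls were made as follows, unless noted: active = viability at or below 10% of carrier control in both of two separate runs; inconclusive = viability at or below 10% in only one of the two runs; inactive = the rest.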

Assay [1] in a line: reducers of endogenous Her2 protein level, primary screen, SKBR3 breast tumor cells, AlphaScreen, ATP viability (AID 461;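 active = Her2 level under about 52% in both replicate screens, with viability over 70% of control, limit read from the data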;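 as to Her2 level: lower value means less Her2 protein in the cells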;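 as to viability: percent of carrier control wells set as 100% viability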). To be noted: 18-24 h, measured here: SKBR3 viability, ATP luminescence, at 10 µM. A general note: Bead proximity is the source of the signal in Alpha formats.
The target in assay [2] is Receptor tyrosine-protein kinase erbB-2 (Homo sapiens) (UniProt P04626). The description is as above. The note with it: 18-24 h, at 10 µM, stronger effect = lower value.
Receptor tyrosine-protein kinase erbB-2 (Homo sapiens), sequence (P04626 whole entry, looked up): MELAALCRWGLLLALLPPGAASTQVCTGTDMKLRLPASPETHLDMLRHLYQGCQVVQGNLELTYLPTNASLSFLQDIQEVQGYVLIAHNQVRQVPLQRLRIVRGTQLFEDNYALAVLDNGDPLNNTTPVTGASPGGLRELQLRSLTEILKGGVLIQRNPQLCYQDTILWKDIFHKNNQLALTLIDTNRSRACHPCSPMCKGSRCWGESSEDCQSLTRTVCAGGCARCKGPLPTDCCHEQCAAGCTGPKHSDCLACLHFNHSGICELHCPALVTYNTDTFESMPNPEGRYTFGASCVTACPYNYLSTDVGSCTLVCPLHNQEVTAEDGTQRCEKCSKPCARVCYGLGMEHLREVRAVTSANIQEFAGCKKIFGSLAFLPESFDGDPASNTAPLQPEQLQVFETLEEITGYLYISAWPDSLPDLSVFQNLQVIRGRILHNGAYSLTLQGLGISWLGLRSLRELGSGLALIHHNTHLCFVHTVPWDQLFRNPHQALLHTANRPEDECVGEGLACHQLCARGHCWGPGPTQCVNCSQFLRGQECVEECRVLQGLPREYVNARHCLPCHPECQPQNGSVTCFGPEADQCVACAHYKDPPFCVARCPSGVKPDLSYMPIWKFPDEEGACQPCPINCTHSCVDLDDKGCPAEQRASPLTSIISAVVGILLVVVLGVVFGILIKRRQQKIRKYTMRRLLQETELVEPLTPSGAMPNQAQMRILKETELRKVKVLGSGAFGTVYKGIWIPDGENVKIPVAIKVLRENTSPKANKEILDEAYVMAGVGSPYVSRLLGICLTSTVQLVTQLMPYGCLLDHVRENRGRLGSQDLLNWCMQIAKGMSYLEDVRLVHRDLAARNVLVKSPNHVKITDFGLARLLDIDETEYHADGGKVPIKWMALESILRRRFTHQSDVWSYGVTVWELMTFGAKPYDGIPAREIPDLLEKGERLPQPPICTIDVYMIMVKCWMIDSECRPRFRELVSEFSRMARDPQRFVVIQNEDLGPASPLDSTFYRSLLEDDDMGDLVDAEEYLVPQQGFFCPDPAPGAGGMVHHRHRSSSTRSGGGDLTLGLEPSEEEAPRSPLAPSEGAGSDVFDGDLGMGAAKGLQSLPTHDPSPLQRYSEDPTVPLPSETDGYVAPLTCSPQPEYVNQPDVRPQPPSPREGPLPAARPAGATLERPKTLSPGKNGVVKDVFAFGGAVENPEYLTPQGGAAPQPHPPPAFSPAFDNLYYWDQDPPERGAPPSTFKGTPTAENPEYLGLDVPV
The nature of assay [3]: SK-BR-3 cell growth inhibitors, pilot screen, 24 h, human (AID 572).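 Also: compound exposure lasted between 18 and 24 h rather than exactly 24 h; 100% = carrier-treated control wells.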 To be noted: SK-BR-3 viability, CellTiter-Glo luminescence, at 10 µM, stronger effect = lower value.
The nature of assay [4]: HUVEC growth inhibition – cell-based, human, primary screen (AID 575;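 active = viability at or below 30% in both replicate assays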;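 also: 100% = median of untreated cell wells with 0.1% DMSO on each plate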). To be noted: HUVEC proliferation, CellTiter-Glo luminescence, 72 h; at 10 µM; stronger effect = lower value. An outline of the steps: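 Test system: primary human umbilical vein endothelial cells; medium: endothelial basal medium with 2% FBS plus growth supplements; dosing: 10 µM compound only; times: 72 h treatment at 37 °C; signal: CTG luminescence; read-out: % viability relative to median vehicle-well signal on each plate; control set: vehicle and MePR control wells; plate: 384-well, collagen-coated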
In general terms: ATP-based viability assays read luminescence as a measure of living cells.

Assay [5] can be described thus: growth inhibitors of H69AR lung tumor, primary screen, human, duplicate replicates (AID 580;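 active = viability at or under a set limit in both replicates, limit being median viability minus 3 SD, cut at about 48% in these data, passing the limit was not always enough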;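 also: 100% = mean luminescence of untreated wells and 0% = no signal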). To be noted: H69AR lung tumor cells viability, ATP luminescence, 72 h; at 10 µM; stronger effect = lower value.
The nature of assay [6]: reversal of MRP1-mediated doxorubicin resistance, pilot screen, H69AR cells, doxorubicin co-treatment (AID 601;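 active = viability loss from added drug above about 55%, and viability with drug at most 40%, in both replicates, limit read from the data, passing the limit was not always enough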). To be noted: CellTiter-Glo, 72 h, at 10 µM; for differential viability (reversal): stronger effect = higher value.
A short description of assay [7]: 384-well plate pilot, post-Golgi transport modulator project, inhibition of yeast transport mutant growth (AID 636; in the data active = inhibition above about 31%). The note with it: absorbance 615 nm, about 18 h, stronger effect = higher value.
The nature of assay [8]: growth suppression of yeast trafficking mutant, preliminary HTS, modulators of trafficking downstream of Golgi apparatus project, 1536-format plate, OD 615 nm (AID 637; in the data active = inhibition above about 30%). The note with it: yeast transport mutant growth, absorbance 615 nm, 18 h; stronger effect = higher value.
Where [9] appears, read: H69AR cells + 2 uM doxorubicin, measured here: viability with 2 uM doxorubicin, stronger effect = lower value.
Where [10] appears, read: H69AR cells, compound alone cytotoxicity.

As to `CCOc1ccccc1N1CCN(C(=O)c2ccncc2)CC1`, the viability in assay [1] is 97%; in assay [3], 97% (inactive); in assay [4], 90.2% (inactive); in assay [5] it was 93.6% (inactive); in assay [6] (setting [9]), 80.2%; in assay [6] (setting [10]) it was 93.6%. Further, in assay [2], the Her2 level was 100% (inactive). The differential viability (reversal) in assay [6] (H69AR cells + 2 uM doxorubicin) was 13.4% (inactive). In addition, the inhibition is -2.99% (inactive) in assay [7] and -9.34% (inactive) in assay [8].

`O=C(OCc1cccs1)c1ccccc1NS(=O)(=O)c1ccc2c(c1)OCCO2`: the viability in assay [1] was 91.5%; in assay [3], 91.5% (inactive); in assay [4] it was 121% (inactive); in assay [5], 102% (inactive); in assay [6] (setting [9]) it was 86.7%; in assay [6] (setting [10]) it was 102%. Also, the Her2 level in assay [2] was 94% (inactive). The differential viability (reversal) in assay [6] (H69AR cells + 2 uM doxorubicin) is 15.6% (inactive). Besides, the inhibition was -3.95% (inactive) in assay [7] and 5.74% (inactive) in assay [8].

As to `O=C(COc1ccccc1Cl)OCC(=O)N1CCN(S(=O)(=O)c2ccccc2)CC1`, the viability is 101% in assay [1]; 101% (inactive) in assay [3]; 89.4% (inactive) in assay [4]; 87.4% (inactive) in assay [5]; 89.2% in assay [6] (setting [9]); 87.4% in assay [6] (setting [10]). Also, the Her2 level in assay [2] was 85% (inactive). In addition, in assay [6] (H69AR cells + 2 uM doxorubicin), the differential viability (reversal) was -1.84% (inactive). The inhibition in assay [7] was -6.13% (inactive); in assay [8], -2.79% (inactive).

`Cc1cccc(N(C)C(=O)c2coc(=O)c3ccccc23)c1`: the viability in assay [1] is 85%; in assay [3], 85% (inactive); in assay [4], 82.9% (inactive); in assay [5] it was 85.8% (inactive); in assay [6] (setting [9]) it was 88.7%; in assay [6] (setting [10]), 85.8%. In addition, the Her2 level in assay [2] was 81% (inactive). For the same compound, the differential viability (reversal) in assay [6] (H69AR cells + 2 uM doxorubicin) was -2.86% (inactive). Besides, the results for the inhibition in assay [7] and in assay [8] were -3.16% (inactive) and -1.64% (inactive), respectively.

In the case of `Cc1cc(C(=O)Cn2cncn2)c(C)n1CCc1ccc(F)cc1`, the viability was 64% in assay [1]; 64% (inactive) in assay [3]; 105% (inactive) in assay [4]; 89.2% (inactive) in assay [5]; 95% in assay [6] (setting [9]); 89.2% in assay [6] (setting [10]). In assay [2], the Her2 level is 80% (inactive). For the same compound, the differential viability (reversal) in assay [6] (H69AR cells + 2 uM doxorubicin) is -5.71% (inactive). Moreover, the inhibition is -5.41% (inactive) in assay [7] and 3.11% (inactive) in assay [8].

As for `COC(=O)CN(c1ccc(F)cc1)S(=O)(=O)c1ccccc1`, the viability was 91.5% in assay [1]; 91.5% (inactive) in assay [3]; 122% (inactive) in assay [4]; 92.1% (inactive) in assay [5]; 92.8% in assay [6] (setting [9]); 92.1% in assay [6] (setting [10]). Besides, the Her2 level in assay [2] was 109% (inactive). In addition, the differential viability (reversal) in assay [6] (H69AR cells + 2 uM doxorubicin) is -0.7% (inactive). For the same compound, the inhibition in assay [7] was 0.13% (inactive); in assay [8], -3.93% (inactive).

Turning to `COc1ccc(S(=O)(=O)N(CCN2CCOCC2)Cc2cc(OC)ccc2OC)cc1`, the viability in assay [1] was 91%; in assay [3], 91% (inactive); in assay [4], 96.2% (inactive); in assay [5], 70% (inactive); in assay [6] (setting [9]) it was 66.8%; in assay [6] (setting [10]), 70%. Also, the Her2 level in assay [2] is 88.5% (inactive). In addition, the differential viability (reversal) in assay [6] (H69AR cells + 2 uM doxorubicin) was 3.16% (inactive). For the same compound, the inhibition is -3.25% (inactive) in assay [7] and -5.08% (inactive) in assay [8].

As to `CCOC(=O)C1=C(CSc2nc(C)cc(C)c2C#N)OC(N)=C(C#N)C1c1cccs1` (stereo not given), the viability in assay [1] is 108%; in assay [3], 108% (inactive); in assay [4], 78.5% (inactive); in assay [5], 83.1% (inactive); in assay [6] (setting [9]), 74.5%; in assay [6] (setting [10]), 83.1%. For the same compound, the Her2 level in assay [2] was 85.5% (inactive). Further, the differential viability (reversal) in assay [6] (H69AR cells + 2 uM doxorubicin) is 8.64% (inactive). The inhibition is -5.33% (inactive) in assay [7] and 0.16% (inactive) in assay [8].

As for `COc1ccc(CCn2c(N)c(C#N)c3nc4ccccc4nc32)cc1OC`, the viability in assay [1] is 64%; in assay [3], 64% (inactive); in assay [4], 94.3% (inactive); in assay [5] it was 90.4% (inactive); in assay [6] (setting [9]), 89.6%; in assay [6] (setting [10]), 90.4%. In assay [2], the Her2 level was 82.5% (inactive). Also, the differential viability (reversal) in assay [6] (H69AR cells + 2 uM doxorubicin) was 0.84% (inactive). In addition, the values for the inhibition in assay [7] and in assay [8] were -1.45% (inactive) and 7.87% (inactive), respectively.

In the case of `COc1ccc(C(=O)CN2C(=O)NC3(CCCc4ccccc43)C2=O)cc1OC` (stereo not given), the viability in assay [1] was 98%; in assay [3], 98% (inactive); in assay [4], 95.6% (inactive); in assay [5], 88.6% (inactive); in assay [6] (setting [9]), 77.7%; in assay [6] (setting [10]), 88.6%. Further, in assay [2], the Her2 level is 84.5% (inactive). For the same compound, in assay [6] (H69AR cells + 2 uM doxorubicin), the differential viability (reversal) was 10.9% (inactive). Besides, the inhibition in assay [7] was -1.87% (inactive); in assay [8] it was 2.42% (inactive).

Consider `CCOc1cc2oc(=O)c3c(c2cc1Cl)CCC3`, for which the viability in assay [1] was 106%; in assay [3] it was 106% (inactive); in assay [4], 102% (inactive); in assay [5] it was 85.6% (inactive); in assay [6] (setting [9]), 77.5%; in assay [6] (setting [10]), 85.6%. Also, in assay [2], the Her2 level is 96% (inactive). Further, the differential viability (reversal) in assay [6] (H69AR cells + 2 uM doxorubicin) was 8.13% (inactive). The inhibition in assay [7] was -3.84% (inactive); in assay [8], 2.38% (inactive).

In the case of `Cc1cc(NC(=O)CSc2nccn2-c2ccc(Cl)cc2)no1`, the viability is 91.5% in assay [1]; 91.5% (inactive) in assay [3]; 111% (inactive) in assay [4]; 106% (inactive) in assay [5]; 78.1% in assay [6] (setting [9]); 106% in assay [6] (setting [10]). In addition, in assay [2], the Her2 level was 103% (inactive). The differential viability (reversal) in assay [6] (H69AR cells + 2 uM doxorubicin) is 28% (inactive). In addition, the inhibition was -1.56% (inactive) in assay [7] and -2.38% (inactive) in assay [8].

As for `Cc1cnc(C(=O)Nc2ccc(N3CCN(C(=O)OC(C)(C)C)CC3)cc2)cn1`, the viability is 109% in assay [1]; 109% (inactive) in assay [3]; 100% (inactive) in assay [4]; 115% (inactive) in assay [5]; 99.9% in assay [6] (setting [9]); 115% in assay [6] (setting [10]). In addition, in assay [2], the Her2 level is 106% (inactive). In addition, the differential viability (reversal) in assay [6] (H69AR cells + 2 uM doxorubicin) is 15.1% (inactive). For the same compound, the results for the inhibition in assay [7] and in assay [8] were -5.84% (inactive) and -6.51% (inactive), respectively.

For the compound `COc1ccccc1-c1coc2c(CN3CCN(CCO)CC3)c(O)ccc2c1=O`, the viability is 87.5% in assay [1]; 87.5% (inactive) in assay [3]; 94.5% (inactive) in assay [4]; 106% (inactive) in assay [5]; 87.5% in assay [6] (setting [9]); 106% in assay [6] (setting [10]). For the same compound, the Her2 level in assay [2] is 93.5% (inactive). Also, in assay [6] (H69AR cells + 2 uM doxorubicin), the differential viability (reversal) was 18.9% (inactive). The inhibition is -4.27% (inactive) in assay [7] and 0.65% (inactive) in assay [8].

By viability is commonly meant a read-out of living cells in per cent, often relative to untreated cells. The term inhibition denotes the change of the read-out against control, counted positive when it falls.
